# Laboratory results published in ChEMBL document CHEMBL4414638, “Structure-Activity Relationship of Peptide-Conjugated Chloramphenicol for Inhibiting Escherichia coli” (J Med Chem, 2019).
# The source made the active and inactive calls. No cut-off for these calls is given here.
# Assays:
# Escherichia coli [1] = assay: Antibacterial activity against ydgR gene deficient Escherichia coli assessed as reduction in bacterial growth at 0.1 to 100 uM incubated for 16 hrs; format: functional, organism-based
# [2] = Drug metabolism in Escherichia coli K-12 lysates assessed as esterase-mediated drug hydrolysis by measuring apparent first-order rate constant at 200 uM incubated up to 24 hrs by HPLC analysis; format: ADME, subcellular, Lysate; conditions: escherichia coli k-12, isolated protein
# Escherichia coli [3] = assay: Antibacterial activity against Escherichia coli K-12 assessed as reduction in bacterial growth incubated for 16 hrs in absence of porcine liver esterase; format: functional; conditions: K-12, 16 h
# Escherichia coli [4] = assay: Antibacterial activity against yqiA gene deficient Escherichia coli assessed as reduction in bacterial growth at 0.1 to 100 uM incubated for 16 hrs; format: functional, organism-based
# [5] = Drug metabolism in Escherichia coli K-12 lysates assessed as esterase-mediated drug hydrolysis at 200 uM incubated up to 24 hrs by HPLC analysis; format: ADME, subcellular, Lysate; conditions: escherichia coli k-12, isolated protein
# Escherichia coli [6] = assay: Antibacterial activity against ybfF gene deficient Escherichia coli assessed as reduction in bacterial growth at 0.1 to 100 uM incubated for 16 hrs; format: functional, organism-based
# Escherichia coli [7] = assay: Antibacterial activity against Escherichia coli K-12 assessed as reduction in bacterial growth incubated for 16 hrs in presence of porcine liver esterase; format: functional; conditions: K-12, 16 h
# Escherichia coli [8] = assay: Antibacterial activity against ypfH gene deficient Escherichia coli assessed as reduction in bacterial growth at 0.1 to 100 uM incubated for 16 hrs; format: functional, organism-based
# Escherichia coli [9] = assay: Antibacterial activity against yeiG gene deficient Escherichia coli assessed as reduction in bacterial growth at 0.1 to 100 uM incubated for 16 hrs; format: functional, organism-based
# Escherichia coli [10] = assay: Antibacterial activity against ompF gene deficient Escherichia coli assessed as reduction in bacterial growth at 0.1 to 100 uM incubated for 16 hrs; format: functional, organism-based
# Escherichia coli [11] = assay: Antibacterial activity against yfbB gene deficient Escherichia coli assessed as reduction in bacterial growth at 0.1 to 100 uM incubated for 16 hrs; format: functional, organism-based
# Escherichia coli [12] = assay: Antibacterial activity against fepA gene deficient Escherichia coli assessed as reduction in bacterial growth at 0.1 to 100 uM incubated for 16 hrs; format: functional, organism-based
# Escherichia coli [13] = assay: Antibacterial activity against Escherichia coli K-12 assessed as reduction in bacterial growth incubated for 16 hrs; format: functional; conditions: K-12, 16 h
# [14] = Cytotoxicity in human HS5 cells assessed as reduction in cell viability at 20 uM to 2 mM incubated up to […]rs relative to chloramphenicol; format: cell-based
# Escherichia coli [15] = assay: Antibacterial activity against acrA gene deficient Escherichia coli assessed as reduction in bacterial cell viability at 0.1 to 100 uM incubated for 16 hrs relative to control; format: functional
# [16] = Drug metabolism in human serum assessed as formation of chloramphenicol at 200 uM at 37 degC after 2 hrs by LC-MS analysis relative to control
# [17] = Drug metabolism in human serum assessed as formation of chloramphenicol at 200 uM at 37 degC after 24 hrs by LC-MS analysis relative to control
# HEK293 [18] = assay: Cytotoxicity in human HEK293 cells assessed as reduction in cell viability at 20 uM […] relative to chloramphenicol; format: cell-based; conditions: hek293, 20 µM
# Escherichia coli [19] = assay: Antibacterial activity against yjfP gene deficient Escherichia coli assessed as reduction in bacterial growth at 0.1 to 100 uM incubated for 16 hrs; format: functional, organism-based
# [20] = Drug metabolism in human HepG2 cells lysates assessed as esterase-mediated drug hydrolysis at 200 uM incubated up to 24 hrs by HPLC analysis; format: ADME, subcellular, Lysate; conditions: hepg2, 24 h
# Escherichia coli [21] = assay: Antibacterial activity against bioH gene deficient Escherichia coli assessed as reduction in bacterial growth at 0.1 to 100 uM incubated for 16 hrs; format: functional, organism-based
# Escherichia coli [22] = assay: Antibacterial activity against frsA gene deficient Escherichia coli assessed as reduction in bacterial growth at 0.1 to 100 uM incubated for 16 hrs; format: functional, organism-based
# [23] = Cytotoxicity in human HS5 cells assessed as reduction in cell viability at 0.5 to 50 uM incubated […] relative to chloramphenicol; format: cell-based
# Outline: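 HS-5 cells were exposed for 24 h to conjugates and chloramphenicol at 20, 200 or 2000 μM, or to comparator antibiotics at 0.5, 5 or 50 μM, and cell viability was then read.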
# HEK293 [24] = assay: Cytotoxicity in human HEK293 cells assessed as reduction in cell viability at 0.5 uM […] relative to chloramphenicol; format: cell-based; conditions: hek293, 0.5 µM
compound,measurement,setting,value
O=C(CCC(=O)OC[C@@H](NC(=O)C(Cl)Cl)[C@H](O)c1ccc([N+](=O)[O-])cc1)NCC(=O)N[C@H](CO)C(=O)O,Activity,Escherichia coli [1],Active
same,K,[2],3.763 h⁻¹
same,MIC,Escherichia coli [3],20 µM
same,Activity,Escherichia coli [4],inactive
same,Drug metabolism,[5],Metabolite_Detected
same,Activity,Escherichia coli [6],inactive
same,MIC,Escherichia coli [7],20 µM
same,Activity,Escherichia coli [8],inactive
same,Activity,Escherichia coli [9],inactive
same,Activity,Escherichia coli [10],Active
same,Activity,Escherichia coli [11],inactive
same,Activity,Escherichia coli [12],Active
same,MIC,Escherichia coli [13],20 µM
same,Activity,[14],Non-Toxic
same,Activity,Escherichia coli [15],30%
same,Drug metabolism,[16],Metabolite_Detected
same,Drug metabolism,[17],Metabolite_Detected
same,Activity,HEK293 [18],Toxic
same,Activity,Escherichia coli [19],inactive
same,Drug metabolism,[20],Metabolite_Detected
same,Activity,Escherichia coli [21],inactive
same,Activity,Escherichia coli [22],inactive
CC[C@H]1OC(=O)[C@H](C)C(=O)[C@H](C)[C@@H](O[C@@H]2O[C@H](C)C[C@H](N(C)C)[C@H]2O)[C@](C)(OC)C[C@@H](C)C(=O)[C@H](C)[C@H]2N(CCCCn3cnc(-c4cccnc4)c3)C(=O)O[C@]12C [TELITHROMYCIN],Activity,[23],Non-Toxic
same,MIC,Escherichia coli [13],0.6 µg/mL
same,Activity,HEK293 [24],Toxic
NCCCC[C@H](NC(=O)CNC(=O)CCC(=O)OC[C@@H](NC(=O)C(Cl)Cl)[C@H](O)c1ccc([N+](=O)[O-])cc1)C(=O)O,MIC,Escherichia coli [13],20 µM
same,Activity,[14],Non-Toxic
same,Drug metabolism,[16],Metabolite_Detected
same,Drug metabolism,[17],Metabolite_Detected
same,Activity,HEK293 [18],Toxic
O=C(CCC(=O)OC[C@@H](NC(=O)C(Cl)Cl)[C@H](O)c1ccc([N+](=O)[O-])cc1)NCC(=O)NCC(=O)N[C@H](Cc1ccccc1)C(=O)O,MIC,Escherichia coli [13],20 µM
same,Activity,[14],Non-Toxic
same,Drug metabolism,[16],Metabolite_Detected
same,Drug metabolism,[17],Metabolite_Detected
same,Activity,HEK293 [18],Toxic
COc1cc(Cc2cnc(N)nc2N)cc(OC)c1OC [TRIMETHOPRIM],Activity,[23],Non-Toxic
same,MIC,Escherichia coli [13],1 µg/mL
same,Activity,HEK293 [24],Toxic
NCCCC[C@H](NC(=O)[C@H](CCCCN)NC(=O)CCC(=O)OC[C@@H](NC(=O)C(Cl)Cl)[C@H](O)c1ccc([N+](=O)[O-])cc1)C(=O)O,Activity,Escherichia coli [1],Active
same,K,[2],0.31 h⁻¹
same,MIC,Escherichia coli [3],200 µM
same,Activity,Escherichia coli [4],inactive
same,Drug metabolism,[5],Metabolite_Detected
same,Activity,Escherichia coli [6],inactive
same,MIC,Escherichia coli [7],200 µM
same,Activity,Escherichia coli [8],inactive
same,Activity,Escherichia coli [9],inactive
same,Activity,Escherichia coli [10],Active
same,Activity,Escherichia coli [11],inactive
same,Activity,Escherichia coli [12],Active
same,MIC,Escherichia coli [13],200 µM
same,Activity,Escherichia coli [15],50%
same,Drug metabolism,[17],Metabolite_Detected
same,Activity,Escherichia coli [19],inactive
same,Drug metabolism,[20],Metabolite_Detected
same,Activity,Escherichia coli [21],inactive
same,Activity,Escherichia coli [22],inactive
O=C(O)c1cn(C2CC2)c2cc(N3CCNCC3)c(F)cc2c1=O [CIPROFLOXACIN],Activity,[23],Non-Toxic
same,Activity,HEK293 [24],Toxic
